Active and inactive are the calls of the source.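 How the source made its calls, unless noted: active means current rise at least 3 SD above the untreated control mean in each of two repeat wells; inactive means the rest.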
Target: Potassium voltage-gated channel subfamily KQT member 2 (Rattus norvegicus) (UniProt O88943)
Assay: rat KCNQ2 channel potentiation, selectivity assay for KCNQ1 potentiator project, KCNQ2-CHO-K1 cells (AID 493009;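 active means mean duplicate potentiation above the buffer control mean plus 5 SD of buffer wells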;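 further: assay conditions were tuned for KCNQ1 rather than KCNQ2 modulators; signal is max minus min fluorescence divided by baseline after thallium stimulus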)
Details: FluxOR thallium flux fluorescence, at 10 µM; hits give high values, scaled: buffer 0, activator control 100

Potassium voltage-gated channel subfamily KQT member 2 (Rattus norvegicus), sequence (O88943 whole entry, looked up): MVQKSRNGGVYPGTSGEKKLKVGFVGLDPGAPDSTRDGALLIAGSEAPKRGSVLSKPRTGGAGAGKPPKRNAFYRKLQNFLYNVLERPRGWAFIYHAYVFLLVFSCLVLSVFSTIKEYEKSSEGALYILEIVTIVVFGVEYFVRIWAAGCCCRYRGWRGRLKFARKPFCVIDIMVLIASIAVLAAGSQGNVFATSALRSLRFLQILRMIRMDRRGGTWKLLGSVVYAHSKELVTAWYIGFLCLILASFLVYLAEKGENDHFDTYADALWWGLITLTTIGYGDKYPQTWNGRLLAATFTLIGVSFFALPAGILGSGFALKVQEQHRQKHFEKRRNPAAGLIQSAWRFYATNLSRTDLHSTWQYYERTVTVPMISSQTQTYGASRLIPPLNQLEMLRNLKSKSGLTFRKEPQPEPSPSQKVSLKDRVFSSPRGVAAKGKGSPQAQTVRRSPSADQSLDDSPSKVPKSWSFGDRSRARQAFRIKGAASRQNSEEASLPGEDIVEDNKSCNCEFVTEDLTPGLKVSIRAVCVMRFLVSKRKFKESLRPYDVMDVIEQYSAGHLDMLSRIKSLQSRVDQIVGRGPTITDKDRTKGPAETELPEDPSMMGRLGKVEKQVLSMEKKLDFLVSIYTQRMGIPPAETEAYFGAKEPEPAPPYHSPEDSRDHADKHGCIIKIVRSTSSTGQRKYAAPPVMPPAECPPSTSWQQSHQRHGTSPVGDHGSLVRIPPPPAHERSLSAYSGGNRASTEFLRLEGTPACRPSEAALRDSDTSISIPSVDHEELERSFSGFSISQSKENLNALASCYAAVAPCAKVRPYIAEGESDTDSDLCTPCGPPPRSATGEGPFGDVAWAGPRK

SMILES | potentiation | outcome
Cc1sc2ncnc(SCC(=O)NC(=O)c3cccn3C)c2c1C | 201% (active) | –
CC(C)C(NC(=O)Nc1ccccc1)C(=O)Nc1cccc(S(=O)(=O)N(C)C)c1 (stereo not drawn) | 232% (active) | –
COc1ccc(S(=O)(=O)NCCCN2CCOCC2)cc1F | – | inactive
COC(=O)c1c(NC(=S)Nc2ccccc2Cl)sc(C)c1C | – | inactive
COc1cccc2sc(NNC(=O)C3COc4ccccc4O3)nc12 (stereo not drawn) | – | inactive
COc1ccc(/C=N/N=C2/NC(=O)C(c3ccccc3)S2)c(OC)c1 (stereo not drawn) | – | inactive
CCOC(=O)Cn1c(=S)[nH]c2c(oc3ccc(Cl)cc32)c1=O | 218% (active) | –
O=C(CSc1cccc[n+]1[O-])c1cc(Cl)ccc1Cl | – | inactive
CC(/C=C1\SC(=S)N(c2ccc(C(=O)O)cc2)C1=O)=C\c1ccccc1 | – | inactive
CCN(CC)c1ccc(Nc2cc3n(c(=O)n2)CCc2cc(OC)c(OC)cc2-3)cc1 | – | inactive
Fc1ccc2nc(Nc3nc4c(F)cc(F)cc4s3)sc2c1 | 210% (active) | –
O=c1[nH]c(C(Cl)(Cl)Cl)nc2ccc3ccccc3c12 | 202% (active) | –
Cc1nn2c(c1-c1ccccc1)NC1=C(C(=O)CCC1)C2c1ccccc1 (stereo not drawn) | – | inactive
O=C(O)c1cnn(-c2ccccc2)c1-c1ccncc1 | 202% (active) | –
CN(C)CCCC1(O)c2ccccc2C=Cc2ccccc21 | – | inactive
Cc1sc2nc(C(C)C)nc(SCC(=O)N3c4ccccc4CC3C)c2c1C (stereo not drawn) | 177% (active) | –
COc1cc2c3nnc(-c4ccccc4)c-3cn(Cc3ccc(F)cc3)c2cc1OC | – | inactive
CCCN(CCC)CCNC(=O)Cn1cnc2sc(C)c(S(=O)(=O)N3CCOCC3)c2c1=O | – | inactive
Cc1c(-c2ccccc2)sc2nc[nH]c(=S)c12 | 304% (active) | –
CC(Sc1nnnn1-c1ccc(O)cc1)C(=O)NC1CCCCC1C (stereo not drawn) | – | inactive

SMILES | potentiation | outcome
Cc1ccccc1C(=O)Nc1nc(=S)ss1 | 267% (active) | –
CC(C)c1nc2oc3c(NCC4CCCO4)ncnc3c2c2c1COC(C)(C)C2 (stereo not drawn) | – | inactive
C=CCn1c(-c2cc(-c3ccc(C)cc3)nc3ccccc23)n[nH]c1=S | 170% (active) | –
CSC(=S)N/N=C/c1ccc(N(C)C)cc1 | – | inactive
O=C(NC(=S)N1CCN(c2ccc([N+](=O)[O-])cc2Cl)CC1)c1ccco1 | – | inactive
CC(C)CSc1n[nH]c(=S)s1 | 145% (active) | –
CCCc1cc(=O)n2[nH]c(C)c(-c3ccc(Cl)cc3)c2n1 | 172% (active) | –
COc1ccccc1NC(=O)CCN1CCN(c2ccc(Cl)cc2)CC1 | – | inactive
CCCn1c(NC(=O)CN2C(=O)NC3(CCCC3)C2=O)nc2ccccc21 | – | inactive
CCOC(=O)c1n[nH]n2c1nc(=S)c1ccccc12 | 246% (active) | –
O=C(NN=C1CCCCCC1)c1cc(-c2ccccc2)nc2ccccc12 | – | inactive
COc1ccc(C(=O)c2ccc(OC)c(N)c2)cc1N | 178% (active) | –
COc1cc(OC)cc(C(=O)NC(=S)N2CCCCCC2)c1 | 198% (active) | –
COc1ccc(C(=O)N2CCC(N3CCN(c4ccccc4)CC3)CC2)cc1 | – | inactive
CCc1ccc(NC(=O)CSc2nc3ccsc3c(=O)n2CCC(=O)O)cc1 | 172% (active) | –
CC(C)CC(=O)O/N=C1\C(=O)N(c2ccccc2)c2ccccc21 | – | inactive
Cc1cc(/C=C2\SC(=Nc3ccc(F)cc3)NC2=O)c(C)n1-c1ccc(S(N)(=O)=O)cc1 | – | inactive
Cc1nc(SC(C)C(=O)c2c(N)n(C)c(=O)n(C)c2=O)c2c(C)c(C)sc2n1 (stereo not drawn) | 256% (active) | –
O=C(NC(=S)N1CCN(c2nc(-c3ccccc3)cs2)CC1)c1cncc(Br)c1 | 505% (active) | –

Target: Potassium voltage-gated channel subfamily KQT member 1 (Homo sapiens) (UniProt P51787)
Assay: KCNQ1 channel current potentiators, confirmation, orthogonal assay for KCNQ1 potentiator project, IonWorks patch clamp, KCNQ1-CHO cells (AID 493184)
Details: automated patch clamp current, at 10 µM; hits give high values
In short: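 Read-out: Percent current increase versus pre-compound level | Assay system: CHO cells carrying KCNQ1 | Measured by: Automated perforated-patch electrophysiology | Medium: External bath solution at pH 7.4 | Dosing: One dose, 10 µM final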

Potassium voltage-gated channel subfamily KQT member 1 (Homo sapiens), sequence (P51787 whole entry, looked up): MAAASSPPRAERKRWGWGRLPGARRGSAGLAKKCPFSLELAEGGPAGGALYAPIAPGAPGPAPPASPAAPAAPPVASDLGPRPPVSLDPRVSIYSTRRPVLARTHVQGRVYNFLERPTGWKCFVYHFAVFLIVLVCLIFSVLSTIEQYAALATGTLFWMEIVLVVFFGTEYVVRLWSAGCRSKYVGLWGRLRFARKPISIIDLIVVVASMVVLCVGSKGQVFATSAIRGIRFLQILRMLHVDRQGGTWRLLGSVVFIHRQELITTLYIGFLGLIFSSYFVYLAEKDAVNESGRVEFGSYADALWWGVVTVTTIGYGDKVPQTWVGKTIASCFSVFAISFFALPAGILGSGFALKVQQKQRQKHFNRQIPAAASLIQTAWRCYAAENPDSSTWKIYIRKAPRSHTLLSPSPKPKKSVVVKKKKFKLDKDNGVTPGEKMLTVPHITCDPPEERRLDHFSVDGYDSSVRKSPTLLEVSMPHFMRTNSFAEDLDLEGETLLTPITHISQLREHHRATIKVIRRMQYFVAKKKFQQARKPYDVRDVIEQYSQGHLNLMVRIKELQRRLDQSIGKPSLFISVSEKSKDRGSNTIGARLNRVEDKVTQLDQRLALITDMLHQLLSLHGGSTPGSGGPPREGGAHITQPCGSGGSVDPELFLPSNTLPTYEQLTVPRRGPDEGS

SMILES | outcome
Cc1sc2ncnc(SCC(=O)NC(=O)c3cccn3C)c2c1C | inactive
CC(C)C(NC(=O)Nc1ccccc1)C(=O)Nc1cccc(S(=O)(=O)N(C)C)c1 (stereo not drawn) | inactive
COc1ccc(S(=O)(=O)NCCCN2CCOCC2)cc1F | inactive
COC(=O)c1c(NC(=S)Nc2ccccc2Cl)sc(C)c1C | inactive
COc1cccc2sc(NNC(=O)C3COc4ccccc4O3)nc12 (stereo not drawn) | inactive
COc1ccc(/C=N/N=C2/NC(=O)C(c3ccccc3)S2)c(OC)c1 (stereo not drawn) | inactive
CCOC(=O)Cn1c(=S)[nH]c2c(oc3ccc(Cl)cc32)c1=O | inactive
O=C(CSc1cccc[n+]1[O-])c1cc(Cl)ccc1Cl | inactive
CC(/C=C1\SC(=S)N(c2ccc(C(=O)O)cc2)C1=O)=C\c1ccccc1 | inactive
CCN(CC)c1ccc(Nc2cc3n(c(=O)n2)CCc2cc(OC)c(OC)cc2-3)cc1 | inactive
Fc1ccc2nc(Nc3nc4c(F)cc(F)cc4s3)sc2c1 | inactive
O=c1[nH]c(C(Cl)(Cl)Cl)nc2ccc3ccccc3c12 | inactive
Cc1nn2c(c1-c1ccccc1)NC1=C(C(=O)CCC1)C2c1ccccc1 (stereo not drawn) | inactive
O=C(O)c1cnn(-c2ccccc2)c1-c1ccncc1 | inactive
CN(C)CCCC1(O)c2ccccc2C=Cc2ccccc21 | inactive
Cc1sc2nc(C(C)C)nc(SCC(=O)N3c4ccccc4CC3C)c2c1C (stereo not drawn) | inactive
COc1cc2c3nnc(-c4ccccc4)c-3cn(Cc3ccc(F)cc3)c2cc1OC | inactive
CCCN(CCC)CCNC(=O)Cn1cnc2sc(C)c(S(=O)(=O)N3CCOCC3)c2c1=O | inactive
Cc1c(-c2ccccc2)sc2nc[nH]c(=S)c12 | inactive
CC(Sc1nnnn1-c1ccc(O)cc1)C(=O)NC1CCCCC1C (stereo not drawn) | inactive

SMILES | outcome
Cc1ccccc1C(=O)Nc1nc(=S)ss1 | inactive
CC(C)c1nc2oc3c(NCC4CCCO4)ncnc3c2c2c1COC(C)(C)C2 (stereo not drawn) | inactive
C=CCn1c(-c2cc(-c3ccc(C)cc3)nc3ccccc23)n[nH]c1=S | inactive
CSC(=S)N/N=C/c1ccc(N(C)C)cc1 | inactive
O=C(NC(=S)N1CCN(c2ccc([N+](=O)[O-])cc2Cl)CC1)c1ccco1 | inactive
CC(C)CSc1n[nH]c(=S)s1 | inactive
CCCc1cc(=O)n2[nH]c(C)c(-c3ccc(Cl)cc3)c2n1 | inactive
COc1ccccc1NC(=O)CCN1CCN(c2ccc(Cl)cc2)CC1 | inactive
CCCn1c(NC(=O)CN2C(=O)NC3(CCCC3)C2=O)nc2ccccc21 | inactive
CCOC(=O)c1n[nH]n2c1nc(=S)c1ccccc12 | inactive
O=C(NN=C1CCCCCC1)c1cc(-c2ccccc2)nc2ccccc12 | inactive
COc1ccc(C(=O)c2ccc(OC)c(N)c2)cc1N | inactive
COc1cc(OC)cc(C(=O)NC(=S)N2CCCCCC2)c1 | inactive
COc1ccc(C(=O)N2CCC(N3CCN(c4ccccc4)CC3)CC2)cc1 | inactive
CCc1ccc(NC(=O)CSc2nc3ccsc3c(=O)n2CCC(=O)O)cc1 | inactive
CC(C)CC(=O)O/N=C1\C(=O)N(c2ccccc2)c2ccccc21 | inactive
Cc1cc(/C=C2\SC(=Nc3ccc(F)cc3)NC2=O)c(C)n1-c1ccc(S(N)(=O)=O)cc1 | inactive
Cc1nc(SC(C)C(=O)c2c(N)n(C)c(=O)n(C)c2=O)c2c(C)c(C)sc2n1 (stereo not drawn) | inactive
O=C(NC(=S)N1CCN(c2nc(-c3ccccc3)cs2)CC1)c1cncc(Br)c1 | inactive

From PubChem BioAssay
